Reference: ChEMBL document CHEMBL4152354, “A reusable magnetic nickel nanoparticle based catalyst for the aqueous synthesis of diverse heterocycles and their evaluation as potential anti-bacterial agent” (2018)
≈ marks a conversion by molar mass, not a printed value.

system: Streptococcus pyogenes; test: Antibacterial activity against Streptococcus pyogenes MTCC 1925 assessed as zone of inhibition at 100 uL after 24 hrs by agar well-diffusion method; format: functional; settings: not given
In short: (§1)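 Mueller-Hinton agar plates swabbed with a bacterial suspension adjusted to 1.5×10^8 CFU/ml. Each 5 mm well received 100 µl of compound, and plates were incubated at 37°C for 24 h. Chloramphenicol (30 mcg) was the positive control and DMSO the negative control. Inhibition zones around wells were measured manually, in triplicate.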

Row | Compound | inhibition zone (IZ)
1 | CC1(C)CC(=O)C(C(C2=C(O)CC(C)(C)CC2=O)c2ccccc2)=C(O)C1 | 0 mm
2 | CCOc1ccc(C(c2c(O)c3ccccc3oc2=O)c2c(O)c3ccccc3oc2=O)cc1 | 20 mm
3 | O=c1oc2ccccc2c(O)c1C(c1ccc(Cl)cc1)c1c(O)c2ccccc2oc1=O | 24 mm
4 | CCOc1ccc(C(C2=C(O)CC(C)(C)CC2=O)C2=C(O)CC(C)(C)CC2=O)cc1 | 0 mm
5 | O=c1oc2ccccc2c(O)c1C(c1cccc(F)c1)c1c(O)c2ccccc2oc1=O | 21 mm
6 | COc1ccc(C(c2c(C)[nH][nH]c2=O)C2C(=O)NC(=O)NC2=O)cc1 (stereo unspecified) | 13 mm
7 | CN(C)c1ccc(C(C2=C(O)CC(C)(C)CC2=O)C2=C(O)CC(C)(C)CC2=O)cc1 | 0 mm
8 | CCC(C1=C(O)CC(C)(C)CC1=O)C1=C(O)CC(C)(C)CC1=O | 0 mm
9 | Cc1ccc(C(C2=C(O)CC(C)(C)CC2=O)C2=C(O)CC(C)(C)CC2=O)cc1 | 0 mm
10 | O=c1oc2ccccc2c(O)c1C(c1ccccc1Cl)c1c(O)c2ccccc2oc1=O | 22 mm
11 | Cc1[nH][nH]c(=O)c1C(c1ccc(Cl)cc1)C1C(=O)NC(=O)NC1=O (stereo unspecified) | 16 mm
12 | COc1cc(C(c2c(C)[nH][nH]c2=O)C2C(=O)NC(=O)NC2=O)ccc1O (stereo unspecified) | 16 mm
13 | Cc1[nH][nH]c(=O)c1C(c1cccc(F)c1)C1C(=O)NC(=O)NC1=O (stereo unspecified) | 15 mm

system: Salmonella enterica; test: Antibacterial activity against Salmonella enterica MTCC 735 assessed as zone of inhibition at 100 uL after 24 hrs by agar well-diffusion method; format: functional; settings: not given

Row | Compound | inhibition zone (IZ)
14 | CC1(C)CC(=O)C(C(C2=C(O)CC(C)(C)CC2=O)c2ccccc2)=C(O)C1 | 0 mm
15 | CCOc1ccc(C(c2c(O)c3ccccc3oc2=O)c2c(O)c3ccccc3oc2=O)cc1 | 11 mm
16 | O=c1oc2ccccc2c(O)c1C(c1ccc(Cl)cc1)c1c(O)c2ccccc2oc1=O | 10 mm
17 | CCOc1ccc(C(C2=C(O)CC(C)(C)CC2=O)C2=C(O)CC(C)(C)CC2=O)cc1 | 0 mm
18 | O=c1oc2ccccc2c(O)c1C(c1cccc(F)c1)c1c(O)c2ccccc2oc1=O | 12 mm
19 | COc1ccc(C(c2c(C)[nH][nH]c2=O)C2C(=O)NC(=O)NC2=O)cc1 (stereo unspecified) | 11 mm
20 | CN(C)c1ccc(C(C2=C(O)CC(C)(C)CC2=O)C2=C(O)CC(C)(C)CC2=O)cc1 | 0 mm
21 | CCC(C1=C(O)CC(C)(C)CC1=O)C1=C(O)CC(C)(C)CC1=O | 0 mm
22 | Cc1ccc(C(C2=C(O)CC(C)(C)CC2=O)C2=C(O)CC(C)(C)CC2=O)cc1 | 0 mm
23 | O=c1oc2ccccc2c(O)c1C(c1ccccc1Cl)c1c(O)c2ccccc2oc1=O | 10 mm
24 | Cc1[nH][nH]c(=O)c1C(c1ccc(Cl)cc1)C1C(=O)NC(=O)NC1=O (stereo unspecified) | 11 mm
25 | COc1cc(C(c2c(C)[nH][nH]c2=O)C2C(=O)NC(=O)NC2=O)ccc1O (stereo unspecified) | 10 mm
26 | Cc1[nH][nH]c(=O)c1C(c1cccc(F)c1)C1C(=O)NC(=O)NC1=O (stereo unspecified) | 11 mm

system: Escherichia coli; test: Antibacterial activity against Escherichia coli MTCC 730 assessed as zone of inhibition at 100 uL after 24 hrs by agar well-diffusion method; format: functional; settings: not given; in short: as §1

Row | Compound | inhibition zone (IZ)
27 | CC1(C)CC(=O)C(C(C2=C(O)CC(C)(C)CC2=O)c2ccccc2)=C(O)C1 | 0 mm
28 | CCOc1ccc(C(c2c(O)c3ccccc3oc2=O)c2c(O)c3ccccc3oc2=O)cc1 | 13 mm
29 | O=c1oc2ccccc2c(O)c1C(c1ccc(Cl)cc1)c1c(O)c2ccccc2oc1=O | 23 mm
30 | CCOc1ccc(C(C2=C(O)CC(C)(C)CC2=O)C2=C(O)CC(C)(C)CC2=O)cc1 | 0 mm
31 | O=c1oc2ccccc2c(O)c1C(c1cccc(F)c1)c1c(O)c2ccccc2oc1=O | 18 mm
32 | COc1ccc(C(c2c(C)[nH][nH]c2=O)C2C(=O)NC(=O)NC2=O)cc1 (stereo unspecified) | 14 mm
33 | CN(C)c1ccc(C(C2=C(O)CC(C)(C)CC2=O)C2=C(O)CC(C)(C)CC2=O)cc1 | 0 mm
34 | CCC(C1=C(O)CC(C)(C)CC1=O)C1=C(O)CC(C)(C)CC1=O | 0 mm
35 | Cc1ccc(C(C2=C(O)CC(C)(C)CC2=O)C2=C(O)CC(C)(C)CC2=O)cc1 | 0 mm
36 | O=c1oc2ccccc2c(O)c1C(c1ccccc1Cl)c1c(O)c2ccccc2oc1=O | 18 mm
37 | Cc1[nH][nH]c(=O)c1C(c1ccc(Cl)cc1)C1C(=O)NC(=O)NC1=O (stereo unspecified) | 17 mm
38 | COc1cc(C(c2c(C)[nH][nH]c2=O)C2C(=O)NC(=O)NC2=O)ccc1O (stereo unspecified) | 17 mm
39 | Cc1[nH][nH]c(=O)c1C(c1cccc(F)c1)C1C(=O)NC(=O)NC1=O (stereo unspecified) | 15 mm

system: Bacillus cereus; test: Antibacterial activity against Bacillus cereus MTCC 430 assessed as zone of inhibition at 100 uL after 24 hrs by agar well-diffusion method; format: functional; settings: not given; in short: as §1

Row | Compound | inhibition zone (IZ)
40 | CC1(C)CC(=O)C(C(C2=C(O)CC(C)(C)CC2=O)c2ccccc2)=C(O)C1 | 0 mm
41 | CCOc1ccc(C(c2c(O)c3ccccc3oc2=O)c2c(O)c3ccccc3oc2=O)cc1 | 12 mm
42 | O=c1oc2ccccc2c(O)c1C(c1ccc(Cl)cc1)c1c(O)c2ccccc2oc1=O | 19 mm
43 | CCOc1ccc(C(C2=C(O)CC(C)(C)CC2=O)C2=C(O)CC(C)(C)CC2=O)cc1 | 0 mm
44 | O=c1oc2ccccc2c(O)c1C(c1cccc(F)c1)c1c(O)c2ccccc2oc1=O | 15 mm
45 | COc1ccc(C(c2c(C)[nH][nH]c2=O)C2C(=O)NC(=O)NC2=O)cc1 (stereo unspecified) | 14 mm
46 | CN(C)c1ccc(C(C2=C(O)CC(C)(C)CC2=O)C2=C(O)CC(C)(C)CC2=O)cc1 | 0 mm
47 | CCC(C1=C(O)CC(C)(C)CC1=O)C1=C(O)CC(C)(C)CC1=O | 0 mm
48 | Cc1ccc(C(C2=C(O)CC(C)(C)CC2=O)C2=C(O)CC(C)(C)CC2=O)cc1 | 0 mm
49 | O=c1oc2ccccc2c(O)c1C(c1ccccc1Cl)c1c(O)c2ccccc2oc1=O | 11 mm
50 | Cc1[nH][nH]c(=O)c1C(c1ccc(Cl)cc1)C1C(=O)NC(=O)NC1=O (stereo unspecified) | 17 mm
51 | COc1cc(C(c2c(C)[nH][nH]c2=O)C2C(=O)NC(=O)NC2=O)ccc1O (stereo unspecified) | 20 mm
52 | Cc1[nH][nH]c(=O)c1C(c1cccc(F)c1)C1C(=O)NC(=O)NC1=O (stereo unspecified) | 15 mm

system: Klebsiella pneumoniae; test: Antibacterial activity against Klebsiella pneumoniae MTCC 109 assessed as zone of inhibition at 100 uL after 24 hrs by agar well-diffusion method; format: functional; settings: not given; in short: as §1

Row | Compound | inhibition zone (IZ)
53 | CC1(C)CC(=O)C(C(C2=C(O)CC(C)(C)CC2=O)c2ccccc2)=C(O)C1 | 0 mm
54 | CCOc1ccc(C(c2c(O)c3ccccc3oc2=O)c2c(O)c3ccccc3oc2=O)cc1 | 19 mm
55 | O=c1oc2ccccc2c(O)c1C(c1ccc(Cl)cc1)c1c(O)c2ccccc2oc1=O | 25 mm
56 | CCOc1ccc(C(C2=C(O)CC(C)(C)CC2=O)C2=C(O)CC(C)(C)CC2=O)cc1 | 0 mm
57 | O=c1oc2ccccc2c(O)c1C(c1cccc(F)c1)c1c(O)c2ccccc2oc1=O | 21 mm
58 | COc1ccc(C(c2c(C)[nH][nH]c2=O)C2C(=O)NC(=O)NC2=O)cc1 (stereo unspecified) | 11 mm
59 | CN(C)c1ccc(C(C2=C(O)CC(C)(C)CC2=O)C2=C(O)CC(C)(C)CC2=O)cc1 | 0 mm
60 | CCC(C1=C(O)CC(C)(C)CC1=O)C1=C(O)CC(C)(C)CC1=O | 0 mm
61 | Cc1ccc(C(C2=C(O)CC(C)(C)CC2=O)C2=C(O)CC(C)(C)CC2=O)cc1 | 0 mm
62 | O=c1oc2ccccc2c(O)c1C(c1ccccc1Cl)c1c(O)c2ccccc2oc1=O | 24 mm
63 | Cc1[nH][nH]c(=O)c1C(c1ccc(Cl)cc1)C1C(=O)NC(=O)NC1=O (stereo unspecified) | 21 mm
64 | COc1cc(C(c2c(C)[nH][nH]c2=O)C2C(=O)NC(=O)NC2=O)ccc1O (stereo unspecified) | 16 mm
65 | Cc1[nH][nH]c(=O)c1C(c1cccc(F)c1)C1C(=O)NC(=O)NC1=O (stereo unspecified) | 20 mm

system: Bacillus cereus; test: Antibacterial activity against Bacillus cereus MTCC 430 after 18 hrs by TTC staining based broth microdilution method; format: functional; settings: MTCC 430, 18 h
In short: (§2)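 Broth microdilution in Mueller-Hinton broth. 50 µl of inoculum from a 0.5 McFarland suspension was added to 50 µl of compound, giving final concentrations of 0.024–400 mg/ml in DMSO. Sealed plates were incubated at 37°C for 18 h, then 50 µl of 0.5% TTC was added for 1 h in the dark. MIC was the lowest concentration with no visible growth (well stays clear). Triplicate; mean ± SD.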

Row | Compound | MIC
66 | CCOc1ccc(C(c2c(O)c3ccccc3oc2=O)c2c(O)c3ccccc3oc2=O)cc1 | 3120 mg/L (≈ 6840 µM)
67 | O=c1oc2ccccc2c(O)c1C(c1ccc(Cl)cc1)c1c(O)c2ccccc2oc1=O | 390 mg/L (≈ 873 µM)
68 | O=c1oc2ccccc2c(O)c1C(c1cccc(F)c1)c1c(O)c2ccccc2oc1=O | 780 mg/L (≈ 1810 µM)
69 | COc1ccc(C(c2c(C)[nH][nH]c2=O)C2C(=O)NC(=O)NC2=O)cc1 (stereo unspecified) | 6250 mg/L (≈ 18200 µM)
70 | O=c1oc2ccccc2c(O)c1C(c1ccccc1Cl)c1c(O)c2ccccc2oc1=O | 3120 mg/L (≈ 6980 µM)
71 | Cc1[nH][nH]c(=O)c1C(c1ccc(Cl)cc1)C1C(=O)NC(=O)NC1=O (stereo unspecified) | 1560 mg/L (≈ 4470 µM)
72 | COc1cc(C(c2c(C)[nH][nH]c2=O)C2C(=O)NC(=O)NC2=O)ccc1O (stereo unspecified) | 390 mg/L (≈ 1080 µM)
73 | Cc1[nH][nH]c(=O)c1C(c1cccc(F)c1)C1C(=O)NC(=O)NC1=O (stereo unspecified) | 780 mg/L (≈ 2350 µM)

system: Klebsiella pneumoniae; test: Antibacterial activity against Klebsiella pneumoniae MTCC 109 after 18 hrs by TTC staining based broth microdilution method; format: functional; settings: MTCC 109, 18 h; in short: as §2

Row | Compound | MIC
74 | CCOc1ccc(C(c2c(O)c3ccccc3oc2=O)c2c(O)c3ccccc3oc2=O)cc1 | 780 mg/L (≈ 1710 µM)
75 | O=c1oc2ccccc2c(O)c1C(c1ccc(Cl)cc1)c1c(O)c2ccccc2oc1=O | 190 mg/L (≈ 425 µM)
76 | O=c1oc2ccccc2c(O)c1C(c1cccc(F)c1)c1c(O)c2ccccc2oc1=O | 390 mg/L (≈ 906 µM)
77 | COc1ccc(C(c2c(C)[nH][nH]c2=O)C2C(=O)NC(=O)NC2=O)cc1 (stereo unspecified) | 3120 mg/L (≈ 9060 µM)
78 | O=c1oc2ccccc2c(O)c1C(c1ccccc1Cl)c1c(O)c2ccccc2oc1=O | 190 mg/L (≈ 425 µM)
79 | Cc1[nH][nH]c(=O)c1C(c1ccc(Cl)cc1)C1C(=O)NC(=O)NC1=O (stereo unspecified) | 390 mg/L (≈ 1120 µM)
80 | COc1cc(C(c2c(C)[nH][nH]c2=O)C2C(=O)NC(=O)NC2=O)ccc1O (stereo unspecified) | 780 mg/L (≈ 2160 µM)
81 | Cc1[nH][nH]c(=O)c1C(c1cccc(F)c1)C1C(=O)NC(=O)NC1=O (stereo unspecified) | 390 mg/L (≈ 1170 µM)
